Results on 23 compounds are retold here after ChEMBL document CHEMBL3877288, “Identification and biochemical characterization of DC07090 as a novel potent small molecule inhibitor against human enterovirus 71 3C protease by structure-based virtual screening” (Eur J Med Chem, 2016).

Series [1] concerns Enterovirus A71. Nature of the series: Inhibition of recombinant N-terminal 6His-tagged EV71 3C protease expressed in Escherichia coli Rosetta using substrate Dabcyl-RTATVQGPSLDFE-Edans at 50 uM after 30 mins by fluorescence assay. In outline:
(§1)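 Preincubated with compound in DMSO for 30 min at 30 °C. Ex 340/Em 500 nm; initial velocity over the first 600 s. Inhibition relative to DMSO control; mean of three experiments. IC50 from serial dilutions.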

For series [2], the system named is Enterovirus A71. Nature of the series: Antiviral activity against EV71 infected in human RD cells assessed as protection against virus infection after 72 hrs by MTS assay. The series is classed as functional, cell-based. The following applies: Enterovirus A.
A short description of series [3]: Inhibition of recombinant N-terminal 6His-tagged EV71 3C protease expressed in Escherichia coli Rosetta using substrate Dabcyl-RTATVQGPSLDFE-Edans preincubated for 30 mins followed by substrate addition. Details: species or system Enterovirus A71. The method, boiled down:
as §1

Series [4] relates to Enterovirus A71. Description: Antiviral activity against EV71 assessed as reduction in viral replication after 72 hrs by CellTiter-glo luminescent cell viability assay. The class given is functional. The following applies: Enterovirus A. In outline:
(§2)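 RD cells seeded at 1 × 10^4/mL in DMEM with 10% FBS and antibiotics, grown 24 h at 37 °C, 5% CO2. Virus (EV71 50 TCID50; CVA16 100 TCID50) mixed with serial compound dilutions, added to cells and held 72 h at 37 °C. Protection read by CellTiter-Glo luminescence. EC50 is the concentration cutting virus-induced cell death by 50% versus virus control. Triplicate, run at least twice.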
(Cellular ATP, detected with luciferase, serves as a proxy for viable cell number.)

Series [5] relates to Enterovirus A71. Nature of the series: Antiviral activity against EV71 infected in African green monkey Vero cells after 48 hrs by plaque assay. As to conditions: Enterovirus A. The series is classed as functional, cell-based.
Series [6] can be described thus: Cytotoxicity against African green monkey Vero cells after 48 hrs by MTT assay. The class given is toxicity, cell-based. The following applies: chlorocebus sabaeus.
Series [7] concerns Enterovirus A71. Nature of the series: Antiviral activity against EV71 infected in human RD cells assessed as reduction in viral plaque formation after 1 hr by crystal violet staining method. The series is classed as functional, cell-based. The following applies: Enterovirus A.
A short description of series [8]: Binding affinity to recombinant N-terminal 6His-tagged EV71 3C protease expressed in Escherichia coli Rosetta by surface plasmon resonance assay. Details: species or system Enterovirus A71. The method, boiled down:
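Compound concentrations in HBS-EP were injected at 30 µL/min for 60 s, with 120 s dissociation, on a Biacore 3000. Kd fitted with a 1:1 Langmuir model.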
A general note: Surface plasmon resonance follows binding to a sensor surface in real time, without labels.

Series [9] is described as follows: (§3) Binding affinity to recombinant N-terminal 6His-tagged EV71 3C protease expressed in Escherichia coli Rosetta after 1 hr by intrinsic fluorescence quenching assay. Details: species or system Enterovirus A71. In outline:
(§4)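 Compound dilutions were mixed with 2 µM 3Cpro (wild type or mutants) for 1 h on ice, then held 5 min in the dark in a 1 cm quartz cell. Trp emission spectra recorded from 300 to 400 nm at 25 °C, with maximum at 340 nm. Kd derived from dose-dependent quenching.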

For series [10], the system named is Enterovirus A71. The description is as §3. The method, boiled down:
as §4

Series [11] in a line: Competitive inhibition of recombinant N-terminal 6His-tagged EV71 3C protease expressed in Escherichia coli Rosetta using substrate Dabcyl-RTATVQGPSLDFE-Edans by Dixon plot. Details: species or system Enterovirus A71. The method, boiled down: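 Same fluorogenic 3Cpro activity assay (8 µM enzyme, 30 min preincubation at 30 °C, Ex 340/Em 500 nm, initial rates) run at inhibitor 0–20 µM and substrate 40–150 µM. Mechanism assigned from Lineweaver–Burk plots; Ki obtained from Dixon plots.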

For series [12], the system named is Coxsackievirus. Description: Antiviral activity against Coxsackievirus A16 assessed as reduction in viral replication after 72 hrs by CellTiter-glo luminescent cell viability assay. The series is classed as functional. The following applies: A16, 72 h. The method, boiled down:
as §2

Series [13] in a line: Cytotoxicity against human RD cells after 48 hrs by CellTiter-glo luminescent cell viability assay. The series is classed as toxicity, cell-based. In outline: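 RD cells plated at 1 × 10^3 per well in DMEM with 10% FBS and antibiotics, cultured overnight at 37 °C, 5% CO2. Compound added at 0–200 µM (final) for 48 h at 37 °C. CellTiter-Glo luminescence read. Inhibition = 1 − RLU(treated)/RLU(cell control) × 100%. CC50 obtained by regression analysis.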

Series [14] in a line: Binding affinity to EV71 3C protease A144S mutant after 1 hr by intrinsic fluorescence quenching assay. Details: species or system Enterovirus A71.
The nature of series [15]: Inhibition of EV71 3C protease A144S mutant using substrate Dabcyl-RTATVQGPSLDFE-Edans preincubated for 30 mins followed by substrate addition by fluorescence assay. Details: species or system Enterovirus A71.
The nature of series [16]: Binding affinity to EV71 3C protease F25A mutant after 1 hr by intrinsic fluorescence quenching assay. More on the design: species or system Enterovirus A71.
In series [17] the test system is Enterovirus A71. Nature of the series: Inhibition of EV71 3C protease F25A mutant using substrate Dabcyl-RTATVQGPSLDFE-Edans at 0.1 to 10 uM preincubated for 30 mins followed by substrate addition by fluorescence assay.
A short description of series [18]: Inhibition of EV71 3C protease F25W mutant using substrate Dabcyl-RTATVQGPSLDFE-Edans at 0.1 to 10 uM preincubated for 30 mins followed by substrate addition by fluorescence assay. More on the design: species or system Enterovirus A71.
A short description of series [19]: Binding affinity to EV71 3C protease F25W mutant after 1 hr by intrinsic fluorescence quenching assay. More on the design: species or system Enterovirus A71.
The subject of series [20] is Enterovirus A71. Description: Ratio of IC50 for recombinant N-terminal 6His-tagged EV71 3C protease to IC50 for EV71 3C protease A144S mutant.
The test system of series [21] is Enterovirus A71. Description: Ratio of IC50 for recombinant N-terminal 6His-tagged EV71 3C protease to IC50 for EV71 3C protease F25W mutant.
The test system of series [22] is Enterovirus A71. Nature of the series: Antiviral activity against EV71 infected in human RD cells assessed as protection against virus-induced cytopathic effect after 48 hrs by MTS assay. The series is classed as functional, cell-based. The following applies: Enterovirus A. A general note: Protection from cytopathic effect is a common read-out in antiviral testing.

In general, inhibition refers to the relative decrease from the control value, in per cent. The term EC50 denotes the concentration that produces a half-maximal response. The IC50 is the midpoint of a concentration-inhibition curve. For orientation: CC50 means the concentration giving 50% cytotoxicity. In general, Kd refers to the constant that tells how readily two partners part at equilibrium. For orientation: Ki means a dissociation constant, usually derived from enzyme kinetics or from competition with a known ligand.

Active and inactive are the calls of the source. The calls are words filed in the database; no cut-off is given here.

For the compound `Cc1cccc(CNc2ccc(-c3nc4nc(C)ccc4o3)cc2Cl)n1`, the inhibition in series [1] was determined as 18.6%.
Take `O=c1cc(-c2ccccc2)oc2cc(O)cc(O)c12` [CHRYSIN]: the 50% effective concentration (EC50) in series [2] is 15.9 µM.
In the case of `Cc1cccc(CNc2ccc(Cc3nc4ncccc4o3)cc2)n1`, in [3], the IC50 is 31.6 µM. Also, in [1], the inhibition was determined as 60%.
Taken in the same sequence, the figures for `c1ccc(CNc2ccc(Cc3nc4ncccc4o3)cc2)nc1` were 48 µM and 73.7%.
Turning to `C#C[C@@]1(O)[C@H](O)[C@@H](CO)O[C@H]1n1ccc2c(N)ncnc21`, the EC50 was 0.17 µM in series [4] and 0.67 µM in series [5]. Also, half-maximal cytotoxicity in series [6] (CC50 at 48 h) was put at 120 µM.
For the compound `Clc1cc(-c2nc3ncccc3o2)ccc1NCc1ccccn1`, the inhibition in [1] is 6.65%.
Same read-out and setting: under `Cc1cccc(CNc2ccc(-c3nc4ncccc4o3)cc2Cl)n1` stands 34.7%.
Take `Cc1cccc(CNc2ccc(-c3nc4ncccc4o3)cc2)n1`: the IC50 in series [3] stood at 40.1 µM. In series [1], the inhibition came out at 68.1%.
For `Cc1ccc2oc(-c3ccc(NCc4ccccn4)cc3)nc2n1`, in [1], the inhibition was 19.2%.
Same read-out and setting: the same measure for `Cc1ccc2oc(-c3ccc(NCc4ccccn4)c(F)c3)nc2n1`: 6.72%; for `Cc1cccc(CNc2ccc(-c3nc4nc(C)ccc4o3)cc2)n1`: under 5%.
For the compound `COc1cc(-c2cc(=O)c3c(O)cc(OP(=O)(OC(C)C)OC(C)C)cc3o2)cc(OC)c1O`, the EC50 in series [2] was 9.06 µM.
As to `C[C@@H]1O[C@@H](OC[C@H]2O[C@@H](Oc3c(-c4ccc(O)c(O)c4)oc4cc(O)cc(O)c4c3=O)[C@H](O)[C@@H](O)[C@@H]2O)[C@H](O)[C@H](O)[C@H]1O` [RUTIN], the EC50 in [7] came out at 110 µM.
On to `c1ccc(CNc2ccc(-c3nc4ncccc4o3)cc2)nc1`, for which the IC50 in series [3] was found to be 21.7 µM; in series [15] it was 9.73 µM; in [18], 2.28 µM. Also, the Kd in series [8] is 16.5 µM; in series [9], 13.4 µM; in [14] it was 6.37 µM; in [16], 25 µM; in [19] it was 12.1 µM. Moreover, the Activity entry in [10] was “Dose-dependent effect”. In addition, the Ki in series [11] was found to be 23.3 µM. For the same compound, the inhibition in [1] was determined as 80.2%. The EC50 in series [4] came out at 22.1 µM; in series [12], 27.8 µM. Moreover, the 50% cytotoxic concentration (CC50) at 48 h in series [13] is over 200 µM. Further, in [17], the inhibition entry is “Active”. The Ratio IC50 in [20] turned out to be 2.2; in series [21] it was 9.5.
As to `Fc1cc(-c2nc3ncccc3o2)ccc1NCc1ccccn1`, the inhibition in series [1] was under 5%.
The same measure, in the same setting: under `Cc1cccc(CNc2ccc(-c3nc4nc(C)ccc4o3)cc2F)n1` stands under 5%.
Consider `O=c1c(O)c(-c2ccc(O)c(O)c2)oc2cc(O)ccc12` [FISETIN], for which the EC50 in series [7] was 84.5 µM.
As for `Cc1ccc2oc(-c3ccc(NCc4ccccn4)c(Cl)c3)nc2n1`, in [1], the inhibition came to 6.96%.
On to `CCOC(=O)/C=C/[C@H](C[C@@H]1CCNC1=O)NC(=O)[C@@H](CC(=O)[C@@H](NC(=O)c1cc(C)on1)C(C)C)Cc1ccc(F)cc1` [RUPINTRIVIR], for which the IC50 in series [3] was 2.62 µM. Also, the inhibition in [1] worked out at 104%. Besides, the EC50 in series [12] stood at 0.00565 µM.
Take `Cc1cccc(CNc2ccc(-c3nc4ncccc4o3)cc2F)n1`: the inhibition in series [1] came to 19.2%.
Same read-out and setting: under `Cc1ccc2oc(Cc3ccc(NCc4ccccn4)cc3)nc2n1` stands 11.9%; under `Cc1cccc(CNc2ccc(Cc3nc4nc(C)ccc4o3)cc2)n1`, 7.42%.
Take `O=c1cc(-c2ccc(O)c(O)c2)oc2cc(O[C@@H]3O[C@H](CO)[C@@H](O)[C@H](O)[C@H]3O)cc(O)c12` [GALUTEOLIN]: the EC50 in [22] came out at 430 µM.
